Source: PubChem (The Scripps Research Institute Molecular Screening Center)
Sampled rows, rich in hits. Any-hit rate of the full collection: about 1.8%.
M5 PAM – human M5 muscarinic receptor positive allosteric modulators, primary screen, CHO-K1 cells, Fluo-8 calcium fluorescence; Muscarinic acetylcholine receptor M5 (Homo sapiens), P08912; CHO-K1 hM5, ACh EC20 PAM; 0% = ACh EC20, 100% = ACh EC100; activation, % at 3 µM; actives 0.3% (n = 360,000); AID 624038, 2012;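 active = activation above the run cutoff, the mean activation of all test compounds plus 3 SD, cut at about 18% in these data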
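Assay system: CHO-K1 hM5 cells / Incubation: Fluo-8 loading 80 min at 37 °C plus 30 min room temperature / Technique: Fluo-8 calcium dye fluorescence, kinetic read / Repeats: single replicate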
CHRM4 agonist – human M4 muscarinic receptor agonists, primary screen, CHO-K1 cells, Fluo-8 calcium fluorescence | activation, % at 3 µM | actives 0.14% (n = 360,000) | CHO-K1 hM4/Gqi5; vehicle 0%, full acetylcholine response 100% | AID 624127, 2012 | Muscarinic acetylcholine receptor M4 (Homo sapiens), P08173;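 active = activation above the run mean over all test wells plus 3 SD, cut at about 32% in these data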;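 also: peak over basal fluorescence ratio per well then scaled between controls; 0% = DMSO wells and 100% = acetylcholine at EC100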
Target sequence (P08173 whole entry, looked up): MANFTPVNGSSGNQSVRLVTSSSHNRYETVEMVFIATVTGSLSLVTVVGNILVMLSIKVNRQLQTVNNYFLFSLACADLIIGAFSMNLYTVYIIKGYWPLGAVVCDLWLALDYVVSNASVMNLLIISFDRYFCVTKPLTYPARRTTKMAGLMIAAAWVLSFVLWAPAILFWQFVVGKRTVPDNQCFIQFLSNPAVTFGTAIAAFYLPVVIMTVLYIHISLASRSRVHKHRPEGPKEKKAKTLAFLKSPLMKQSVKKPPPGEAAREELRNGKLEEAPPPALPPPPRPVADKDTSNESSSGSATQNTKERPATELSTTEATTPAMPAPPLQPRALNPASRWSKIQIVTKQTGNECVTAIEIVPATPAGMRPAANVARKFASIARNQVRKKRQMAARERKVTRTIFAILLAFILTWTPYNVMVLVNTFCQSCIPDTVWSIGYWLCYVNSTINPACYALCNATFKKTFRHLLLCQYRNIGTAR
M5 antag – human M5 muscarinic receptor antagonists, primary screen, CHO cells, Fluo-8 calcium fluorescence. Muscarinic acetylcholine receptor M5 (Homo sapiens), P08912. CHO-hM5 cells, ACh EC80. inhibition, % at 3 µM. actives 0.59% (n = 360,000);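 active = inhibition above a per-plate cutoff, the mean of that plate's test compounds plus 3 SD, cut at about 27% in these data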;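 also: 0% = acetylcholine EC80 with DMSO and 100% = DMSO without agonist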
CHRM4 PAM – human M4 muscarinic receptor positive allosteric modulators, primary screen, CHO-K1 cells, Fluo-8 calcium fluorescence; AID 624126, 2012; Muscarinic acetylcholine receptor M4 (Homo sapiens), P08173; CHO-K1 hM4/Gqi5, ACh EC20; 0% = ACh EC20, 100% = maximal ACh; activation, % at 3 µM; actives 0.4% (n = 360,000);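 active = activation above its plate's cutoff, the mean activation of sample wells plus 3 SD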
CHRM4 antagonist – human M4 muscarinic receptor antagonists, primary screen, CHO cells, Fluo-8 calcium fluorescence. Muscarinic acetylcholine receptor M4 (Homo sapiens), P08173. CHO-hM4 cells, ACh EC80. inhibition, % at 3 µM. actives 0.73% (n = 360,000). AID 624125, 2012;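 active = inhibition above its plate's cutoff, the mean inhibition of sample wells plus 3 SD, cut at about 27% in these data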;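 also: 0% = acetylcholine EC80 with DMSO and 100% = DMSO without agonist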
CHRM5 agonist – human M5 muscarinic receptor agonists, primary screen, CHO-K1 cells, Fluo-8 calcium fluorescence | actives 0.19% (n = 360,000) | Muscarinic acetylcholine receptor M5 (Homo sapiens), P08912 | activation, % at 3 µM | AID 624037, 2012 | CHO-K1 hM5 cells; 0% DMSO wells, 100% maximal acetylcholine response;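 active = activation above the run's mean over test compounds plus 3 SD, cut at about 23% in these data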;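 also: signal is peak over basal fluorescence ratio across the kinetic read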
Numbers without * were called inactive; ! = a repeat was not active.

SMILES	M5 PAM	CHRM4 agonist	M5 antag	CHRM4 PAM	CHRM4 antagonist	CHRM5 agonist
Cc1cc(-n2[nH]c(C)c(C)c2=O)nc(-c2ccccc2O)n1	37*	9	42*	9	2	0
CC(C)CN(C(=O)COC(=O)CCCc1c[nH]c2ccccc12)c1c(N)n(Cc2ccccc2)c(=O)[nH]c1=O	-6	1	29*	-2	7	-2
CN(CC(=O)NCc1ccco1)CC(=O)Nc1c(Cl)cccc1Cl	18*	2	-8	13	-12	5
Cc1ccnc(N/C=C(\C#N)c2nc(-c3cccc(Br)c3)cs2)c1	-14	135*	21	-12	31*	53*
CN(C(=O)c1ccc(NC(=O)Cc2cccc(NC(=O)C3CCCN(C(=O)CCc4ccccc4)C3)c2)cc1)C1CC1 (stereo not given)	-6	0	-3	0	-12	0
CSc1ccccc1NC(=O)CCc1ccccc1	7	0	6	22*	-11	-7
O=C1c2cccc3c([N+](=O)[O-])ccc(c23)C(=O)N1c1ccccn1	-4	1	28*	-6	15	-7
COc1c(F)c(F)c(C(=O)Nc2ccccc2N2CCN(C(=O)C(C)C)CC2)c(F)c1F	31*	3	27	2	-7	2
Cc1cccc(CSC(Nc2ccc(F)cc2)=C(C#N)C#N)c1	-15	11	30*	-14	18	6
Cc1ccccc1CN1C(=O)Nc2ccccc2C(=O)N1C(C)(C)C	50*	0	-4	8	-3	-4
c1ccc2c(c1)nc1n2CC2CON(C3CCCCC3)C12 (stereo not given)	11	0	0	25*	-8	0
CCN(Cc1ccccc1)C(=O)C1CCN(C(=O)Nc2ccccc2)CC1	-7	2	18	2	3	-1
Cc1cc(Br)c2c(c1)[C@](O)(c1cn(C)c3ccccc13)C(=O)N2C	4	2	-7	-2	3	0
COCCn1ccc2c(OCC(=O)Nc3cccc(NC(C)=O)c3)cccc2c1=O	-3	4	2	-1	-5	5
CC(C)(CNC(=O)CC1C(=O)NCCN1Cc1cccc(F)c1F)N1CCOCC1 (stereo not given)	-1	1	6	2	5	-3
COC12CC(=O)C(C(C)=O)=C(O)C1(C)c1c(O)c(C)c(O)c(C(C)=O)c1O2 (stereo not given)	-5	5	9	4	-15	3
Cc1ccc(Cn2nnc3c(=O)[nH]c(C4CCN(S(=O)(=O)c5ccc(F)cc5)CC4)nc32)cc1	-2	-2	5	-31	32*	-2
Cc1cc(C)nc(/N=C(\N)Nc2ccc(SC(F)F)cc2)n1	-37	96*	15	-64	55*	35*
COC(=O)c1c(C(=O)OC)c(-c2ccc(Br)cc2)n2c1CS(=O)C2 (stereo not given)	-3	0	7	2	-2	0
CC1=C/C(=C\C=C(C#N)C#N)N(C)c2ccccc21	-13	10	17	-1	2	43*
CCn1c(C)c(C(C)=O)c(N2CCN(C(c3ccccc3)c3ccccc3)CC2)nc1=S	-20	11	25	-20	29*	-7
O=C(NC1CCCC1)C1C(c2ccc(C(F)(F)F)cc2)=Nc2ccccc2N1C(=O)c1cccc(C(F)(F)F)c1 (stereo not given)	-12	0	9	-7	35*	-1
CC(C)(C)Cc1c(-c2ccc(C#N)cc2)nc2c(Cl)cc(C(F)(F)F)cn12	-6	0	6	2	-6	2
COC(=O)c1cnc(Oc2c(Cl)cc(N)cc2Cl)cc1C(F)(F)F	19*	0	-17	7	-5	4
O=[N+]([O-])c1ccccc1N/N=C/c1c[nH]c2ccccc12	-1	1	-1	5	1	-4
SMILES	M5 PAM	CHRM4 agonist	M5 antag	CHRM4 PAM	CHRM4 antagonist	CHRM5 agonist
O=C(NC1CC2CCC(C1)N2C(=O)NCc1ccccc1)C1CC1 (stereo not given)	2	1	-3	-16	30*	-6
c1ccc(C(c2ccccc2)c2noc(CN3CCN(C4CCCC4)CC3)n2)cc1	-20	0	11	-21	30*	-11
O=S(=O)(Nc1ccc(N2CCOCC2)cc1)c1cc(Cl)ccc1Cl	18*	6	12	1	-8	3
CC(NC(=O)c1ccccc1)C(=O)OCn1nnc2ccccc2c1=O (stereo not given)	20*	1	-8	12	-14	-4
OCCN(Cc1cccnc1)Cc1ccccn1	-6	1	1	-9	6	-9
CCOC(=O)[C@@H]1[C@H]2COc3ccccc3[C@@H]2N2C(=O)N(c3cccc(Cl)c3)C(=O)[C@@]12C	-14	10	15	-4	18	3
COc1ccc(Cl)cc1Cn1c(C)c(C(=O)NCc2cccc(Cl)c2)sc1=O	-4	2	-4	0	-15	-3
CCN(CC)CCCCCOc1ccccc1OC	2	2	-2	2	7	-5
COc1ccc(Cn2nnnc2C(CC(C)C)N2CCC(C(N)=O)CC2)cc1 (stereo not given)	21*	2	-2	9	-17	-3
CCCCC[C@H](C)N1C[C@H](COCc2ccccc2)Oc2cc(N3CCC[C@@H]3COC)ccc2S1(=O)=O	-11	0	6	2	0	3
CCC(CC)C(=O)OCC(=O)Nc1cccc([N+](=O)[O-])c1	-6	1	3	-7	-7	-2
C[C@H](NC(=O)[C@@H]1CCCN1C(=O)[C@@H]1CCCN1)c1ccccc1	-6	1	1	20	-11	1
COc1ccccc1/C=C1\SC(=S)N(C(C(=O)O)c2ccccc2)C1=O (stereo not given)	-1	-1	1	0	-7	-6
COc1cc(SC)ccc1C(=O)NCCCn1ccnc1	-3	1	-2	-3	-3	1
CC1(C(=O)NCc2ccccc2)CN(S(C)(=O)=O)CC(=O)N1CCCn1ccnc1 (stereo not given)	-8	0	4	5	-13	-1
